Assay results: ChEMBL document CHEMBL1153112, “Identification of a series of substituted 2-piperazinyl-5-pyrimidylhydroxamic acids as potent histone deacetylase inhibitors” (Bioorg Med Chem Lett, 2010)
In brackets after ≈: the same amount, converted by molar mass.

How the values were obtained:
Histone deacetylase = assay: Inhibition of HDAC in human HeLa cells extractt; type: cell-free
A2780 [1] = assay: Antiproliferative activity against human A2780 cells; type: functional, cell-based
In short: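 A2780 ovarian carcinoma proliferation assay in 384-well format, modified from the patent protocol. IC50 given as the mean of triplicate experiments ± SD; some values come from a single experiment.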

A2780 [2] = assay: Anticancer activity against human A2780 cells expressing p21 waf1,cip1 xenografted in athymic nude mouse assessed as fold increase in fluorescence at 40 mg/kg, po administered once for 3 days relative to R306465; type: functional
In short: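 A2780 ovarian carcinoma cells engineered to express ZsGreen under the p21waf1,cip1 promoter were grafted subcutaneously into athymic nude mice. Animals were dosed orally at 40 mg/kg for 3 days. In vivo fluorescence induction was then read by noninvasive whole-body imaging and expressed as fold increase versus reference R306465 set at 1.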

[3] = Thermodynamic solubility in phosphate-citrate buffer at pH 4.6; type: physicochemical
In short: (§1)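 Thermodynamic solubility. About 2.5 mg of solid was weighed and equilibrated in phosphate-citrate buffer at the stated pH, then filtered where needed. The filtrate was diluted in 0.1 N HCl/acetonitrile (1/1) and the concentration measured by UPLC.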

[4] = Thermodynamic solubility in phosphate-citrate buffer at pH 7.4; type: physicochemical; in short: as §1
[5] = AUC (0 to infinity) in Sprague-Dawley rat at 2.5 mg/kg, iv administered in water at pH 4.4; type: ADME, organism-based; set-up: time infinity, dose 2.5 mg/kg, route intravenous; settings: plasma
In short: (§2)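 Male Sprague-Dawley rats. IV arm dosed at 2.5 mg/kg in water at pH 4.4; oral arm dosed at 10 mg/kg in water at pH 4.5. AUC0-inf taken for each route. Clearance and Vdss come from the IV arm. F (%) comes from the oral versus IV exposure.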

[6] = Clearance in Sprague-Dawley rat at 2.5 mg/kg, iv administered in water at pH 4.4; type: ADME, organism-based; set-up: dose 2.5 mg/kg, route intravenous; settings: in vivo; in short: as §2
[7] = Volume of distribution at steady state in Sprague-Dawley rat at 2.5 mg/kg, iv administered in water at pH 4.4; type: ADME, organism-based; set-up: dose 2.5 mg/kg, route intravenous; settings: in vivo, read-out: Vdss; in short: as §2
[8] = Half life in Sprague-Dawley rat at 2.5 mg/kg, iv administered in water at pH 4.4 measured 2 to 8 hrs post dose; type: ADME, organism-based; set-up: dose 2.5 mg/kg, route intravenous; settings: in vivo
In short: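 Male Sprague-Dawley rats given 2.5 mg/kg IV in water at pH 4.4. Half-life estimated from the 2 h to 8 h post-dose interval.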

[9] = AUC (0 to infinity) in Sprague-Dawley rat at 10 mg/kg, po administered in water at pH 4.5; type: ADME, organism-based; set-up: time infinity, dose 10 mg/kg, route oral; settings: plasma; in short: as §2
[10] = Oral bioavailability in Sprague-Dawley rat at 10 mg/kg administered in water at pH 4.5; type: ADME, organism-based; settings: in vivo; in short: as §2
[11] = Half life in Sprague-Dawley rat at 2.5 mg/kg, iv administered in water at pH 4.4 measured 1 to 4 hrs post dose; type: ADME, organism-based; set-up: dose 2.5 mg/kg, route intravenous; settings: in vivo
In short: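 Male Sprague-Dawley rats given 2.5 mg/kg IV in water at pH 4.4. Terminal half-life fitted over the 1 h to 4 h post-dose window.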

[12] = Thermodynamic solubility in phosphate-citrate buffer at pH 7.7; type: physicochemical; in short: as §1

SMILES	IC50 (Histone deacetylase) [nM]	IC50 (A2780 [1]; Homo sapiens, A2780) [nM]	also measured
O=C(NO)c1cnc(N2CCN(C(/C=C/c3ccc(C(F)(F)F)cc3)CO)CC2)nc1 (centres undefined)	2.1	65	
O=C(NO)c1cnc(N2CCN(C(/C=C/c3ccccc3)CO)CC2)nc1 (stereo in doubt; 3a1)	1		IC50 (A2780 [1]; a2780): 40 nM
O=C(NO)c1cnc(N2CCN(C(/C=C/c3ccc(-c4ccccc4)cc3)CO)CC2)nc1 (centres undefined)	0.9	29	
O=C(NO)c1cnc(N2CCN(C(/C=C/c3ccccc3F)CO)CC2)nc1 (centres undefined)	2	< 30	
O=C(NO)c1cnc(N2CCN(Cc3ccc4ccccc4c3)CC2)nc1	1.5	66	
O=C(NO)c1cnc(N2CCN(C(/C=C/c3ccc(F)cc3)CO)CC2)nc1 (single isomer, unassigned; (+))			IC50 (A2780 [1]; a2780): 27 nM
Cc1ccc(/C=C/C(CO)N2CCN(c3ncc(C(=O)NO)cn3)CC2)cc1 (centres undefined)	1	18	
O=C(NO)c1cnc(N2CCC(NC(/C=C/c3ccccc3)CO)CC2)nc1 (centres undefined)	7	219	
CNC(=O)C(/C=C/c1ccccc1)N1CCN(c2ncc(C(=O)NO)cn2)CC1 (centres undefined)	3.3	159	
O=C(NO)c1cnc(N2CCN(C(/C=C/c3ccc(F)cc3)CO)CC2)nc1 (single isomer, unassigned; (-))			IC50 (A2780 [1]; a2780): 31 nM; AUC(0-inf) [5]: 521 ng·h/mL; clearance [6]: 76.7 mL/min/kg; Vd [7]: 1.6 L/kg; half-life [11]: 0.8 h; AUC(0-inf) [9]: 466 ng·h/mL; bioavailability [10]: 22%
O=C(NO)c1cnc(N2CCC(CNC(/C=C/c3ccccc3)CO)CC2)nc1 (centres undefined)	1.5	47	
COc1ccc(/C=C/C(CO)N2CCN(c3ncc(C(=O)NO)cn3)CC2)cc1 (centres undefined)	0.95	18	
O=C(NO)c1cnc(N2CCN(C(/C=C/c3ccc(F)cc3)CO)CC2)nc1 (stereo in doubt; 3i)		32	
O=C(NO)c1cnc(N2CCN(S(=O)(=O)c3ccc4ccccc4c3)CC2)nc1 [R-306465]		39	solubility thermodynamic [12]: < 100 µg/mL; AUC(0-inf) [5]: 2650 ng·h/mL; clearance [6]: 13.3 mL/min/kg; Vd [7]: 0.6 L/kg; half-life [8]: 1.5 h; AUC(0-inf) [9]: 3380 ng·h/mL; bioavailability [10]: 20%

Second part, led by results:

IC50 (Histone deacetylase) [nM]	IC50 (A2780 [1]; Homo sapiens, A2780) [nM]	SMILES	also measured
11	315	O=C(NO)c1cnc(N2CCN(C(/C=C/c3ccccc3)CN3CCOCC3)CC2)nc1 (centres undefined)	
8	295	O=C(NO)c1cnc(N2CCOC(CNC(/C=C/c3ccccc3)CO)C2)nc1 (centres undefined)	
7	124	O=C(NO)c1cnc(N2CCN(C(/C=C/c3ccccc3)C(=O)N3CCOCC3)CC2)nc1 (centres undefined)	
3.8	281	NC(/C=C/c1ccccc1)CN1CCN(c2ncc(C(=O)NO)cn2)CC1 (centres undefined)	fold change (FC) (A2780 [2]): 0.5
6.9	392	CN1CCN(CC(/C=C/c2ccccc2)N2CCN(c3ncc(C(=O)NO)cn3)CC2)CC1 (centres undefined)	
1.5	45	COCC(/C=C/c1ccccc1)N1CCN(c2ncc(C(=O)NO)cn2)CC1 (centres undefined)	
2	25	O=C(NO)c1cnc(N2CCN(C(/C=C/c3ccccc3)CO)CC2)nc1 (stereo in doubt; 3a)	solubility thermodynamic [3]: > 10000 µg/mL; solubility thermodynamic [4]: 1100 µg/mL (≈ 2980 µM); AUC(0-inf) [5]: 413 ng·h/mL; clearance [6]: 98.3 mL/min/kg; Vd [7]: 5.8 L/kg; half-life [8]: 2.6 h; AUC(0-inf) [9]: 316 ng·h/mL; bioavailability [10]: 19%; fold change (FC) (A2780 [2]): 5
1.7	20	CC(/C=C/c1ccccc1)N1CCN(c2ncc(C(=O)NO)cn2)CC1 (centres undefined)	
1.2	17	O=C(NO)c1cnc(N2CCN(C(/C=C/c3ccc(Cl)cc3)CO)CC2)nc1 (centres undefined)	
1.8		O=C(NO)c1cnc(N2CCN(C(/C=C/c3ccccc3)CO)CC2)nc1 (single isomer, unassigned; (-))	IC50 (A2780 [1]; a2780): 30 nM
1.2	36	O=C(NO)c1cnc(N2CCN(C(/C=C/c3cccc(F)c3)CO)CC2)nc1 (centres undefined)	
